TRPC6 inh: mouse TRPC6 channel inhibitors, primary screen, cell-based, HEK293, membrane potential dye. hit rate 1.1% among 310,000. B-score at 10 µM. ACh-evoked depolarization; hits give low values. Short transient receptor potential channel 6 (Mus musculus), Q61143;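 active = B-score under library mean minus 3 SD, initial fluorescence not abnormally high, positive integrated signal ratio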;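 also: B-score derived from integrated fluorescence ratio over the kinetic read; more negative B-score means stronger inhibition of depolarization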
TRPC4 potent: positive allosteric modulators of TRPC4, primary screen, cell-based, mouse TRPC4beta, HEK293 mu-opioid, Fluo-4 calcium. Short transient receptor potential channel 4 (Mus musculus), Q9QUQ5. DAMGO EC20, Fluo-4 Ca2+ flux; hits give high values. B-score at 10 µM. hit rate 0.42% among 310,000;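 active = B-score of calcium response area above 5 SD of library B-scores, with initial fluorescence ratio within 5 SD of library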
Target sequence (Q9QUQ5 whole entry, looked up): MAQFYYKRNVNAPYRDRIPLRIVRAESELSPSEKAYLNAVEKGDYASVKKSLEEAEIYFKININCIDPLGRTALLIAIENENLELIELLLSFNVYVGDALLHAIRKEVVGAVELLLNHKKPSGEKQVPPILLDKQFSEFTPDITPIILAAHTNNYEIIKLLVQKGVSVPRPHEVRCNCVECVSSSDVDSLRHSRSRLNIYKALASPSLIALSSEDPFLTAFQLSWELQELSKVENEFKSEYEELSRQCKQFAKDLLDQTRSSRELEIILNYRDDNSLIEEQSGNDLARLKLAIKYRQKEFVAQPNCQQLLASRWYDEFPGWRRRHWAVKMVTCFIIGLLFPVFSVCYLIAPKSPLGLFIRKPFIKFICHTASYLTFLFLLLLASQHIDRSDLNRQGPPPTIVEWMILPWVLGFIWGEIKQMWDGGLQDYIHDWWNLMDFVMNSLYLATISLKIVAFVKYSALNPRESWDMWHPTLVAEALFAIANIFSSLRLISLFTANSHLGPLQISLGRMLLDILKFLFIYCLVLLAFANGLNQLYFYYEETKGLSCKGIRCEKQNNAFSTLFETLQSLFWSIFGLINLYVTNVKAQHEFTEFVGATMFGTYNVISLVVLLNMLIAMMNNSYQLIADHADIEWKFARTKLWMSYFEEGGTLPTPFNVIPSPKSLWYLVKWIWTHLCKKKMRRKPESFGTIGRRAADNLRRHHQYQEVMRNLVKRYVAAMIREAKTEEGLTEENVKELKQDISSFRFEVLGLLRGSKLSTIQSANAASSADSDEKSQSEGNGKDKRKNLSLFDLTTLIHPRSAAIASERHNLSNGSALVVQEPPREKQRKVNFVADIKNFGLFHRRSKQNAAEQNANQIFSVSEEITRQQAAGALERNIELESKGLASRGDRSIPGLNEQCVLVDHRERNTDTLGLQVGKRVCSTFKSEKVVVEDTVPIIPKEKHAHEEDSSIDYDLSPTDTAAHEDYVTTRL
TRPC4 act: activators of mouse TRPC4 channel, primary screen, Fluo4 calcium, HEK293 TRPC4beta/mu-opioid cells; Short transient receptor potential channel 4 (Mus musculus), Q9QUQ5; hit rate 0.49% among 310,000; Fluo4 calcium fluorescence; hits give high values; AID 2237, 2010; B-score at 10 µM;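 active = B-score above 5 SD of library B-scores, and initial fluorescence ratio not above library mean plus 5 SD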;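 also: positive B-score marks a calcium rise read as TRPC4 activation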
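Technique: kinetic Fluo4 calcium fluorescence; Test system: TRPC4beta and mu-opioid receptor HEK293 stable cells; Measure: B-scored integrated calcium fluorescence ratio; Benchmarks: low control buffer alone, high control maximal DAMGO; Schedule: 45 min room-temperature Fluo4 loading, 110 s read.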
TRPC6 activator: mouse TRPC6 channel activators, primary screen, cell-based, HEK293, membrane potential dye. Short transient receptor potential channel 6 (Mus musculus), Q61143. HEK293-TRPC6 membrane potential dye fluorescence; hits give high values. B-score at 10 µM. hit rate 0.13% among 310,000;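 active = B-score of the integrated fluorescence ratio above library mean plus 3 SD, and starting fluorescence ratio within library mean plus 5 SD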;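 also: higher score means more depolarization so channel activation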
TRPC4 inh: inhibitors of mouse TRPC4 channel, primary screen, Fluo4 calcium, HEK293 TRPC4beta/mu-opioid cells; Short transient receptor potential channel 4 (Mus musculus), Q9QUQ5; DAMGO-evoked Fluo4 calcium flux; hits give low values; B-score at 10 µM; hit rate 0.39% among 300,000; AID 2247, 2010;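 active = B-score over 3 SD under the library average, no early fluorescence shift, positive overall ratio signal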
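Assay system: HEK293 cells with stable TRPC4beta plus mu-opioid receptor expression; Probe or stimulus: DAMGO in two steps, submaximal then maximal; Dosing: single-point compound dosing; Measured by: Fluo4 calcium-dye fluorescence, kinetic read; Read-out basis: B score from integrated Fluo4 fluorescence ratio.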
FID counter: compounds displacing fluorescent DNA intercalator, primary screen, artefact control for HCV NS3 helicase inhibitor project, biochemical, FID fluorescence. DNA fluorescent intercalator displacement. inhibition, % at 7.9 µM. hit rate 0.17% among 290,000. AID 1845, 2009; in the data active = inhibition above about 37%;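 also: higher means more ethidium bromide displaced from hairpin DNA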
TRPC4 sel inh 2: second selectivity test of TRPC6 inhibitors: effect on mouse TRPC4; shares compounds with TRPC6 inh; HEK293 TRPC4/MOR, membrane potential dye fluorescence; channel activated by saturating DAMGO dose; inhibition, % at 10 µM; hit rate 42% among 920;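 active = compounds whose fluorescence signal differed from control wells by over 3 SD, either direction, in both duplicate plates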
TRPC4 spec: mouse TRPC4 modulation by TRPC6 hits, confirmation, selectivity assay for TRPC6 inhibitor project, cell-based, HEK293 TRPC4/mu-opioid, membrane potential dye. membrane potential fluorescence. activity change, negative = inhibition, % at 10 µM. shares compounds with TRPC6 inh. hit rate 61% among 920. AID 2777, 2010;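 active = rise or fall in signal beyond 3 SD of buffer-only wells in both replicate plates, either sign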;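 also: integrated kinetic ratio of fluorescence range over baseline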
HEK293 MPD ctr 2-1: nonspecific membrane potential effects, parental HEK293, confirmation, counter-screen for TRPC6 inhibitor project, cell-based, second counter screen | shares compounds with TRPC6 inh | parental HEK293 membrane potential dye fluorescence; maximal acetylcholine challenge after compound addition | signal change vs control, % at 10 µM | hit rate 31% among 920;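 active = membrane potential signal moving either way by over 3 SD of the maximum-effect control, in both duplicate plates, meaning non-specific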
HEK293 MPD ctr-1: membrane potential modulation in parental HEK293, confirmation, counter-screen for TRPC6 inhibitor project, cell-based. shares compounds with TRPC6 inh. parental HEK293 membrane potential dye fluorescence. membrane potential signal change, % at 10 µM. hit rate 60% among 920. AID 2780, 2010;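 active = membrane potential signal shifting up or down by more than 3 SD of buffer-only wells, on both duplicate plates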
HEK293 MPD ctr-2: parental HEK293 membrane potential modulation, confirmation, counter-screen for TRPC6 modulator project, cell-based | shares compounds with TRPC6 inh | membrane potential signal change, % at 10 µM | hit rate 51% among 2,400 | membrane potential dye fluorescence;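 active = membrane potential signal moves up or down beyond 5 SD from buffer-only wells, on both duplicate plates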
HEK293 MPD ctr 2-2: second check of TRPC6 modulator effects in parental HEK293 cells | inhibition, % at 10 µM | shares compounds with TRPC6 inh | AID 488926 | membrane potential dye fluorescence; after compound, maximal acetylcholine stimulation | hit rate 14% among 2,400;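 active = membrane potential signal drops by more than 5 SD from the mean control signal, in both duplicate plates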
TRPC4 ctr mod: TRPC4 modulation by TRPC6 hit compounds, confirmation, selectivity assay for TRPC6 modulator project, cell-based, HEK293 TRPC4/mu-opioid, membrane potential dye, mouse; shares compounds with TRPC6 inh; membrane potential fluorescence; percent change from control (negative = decrease, positive = increase), % at 10 µM; hit rate 69% among 2,400; AID 488927, 2010;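 active = membrane potential signal moved up or down beyond 5 SD of buffer control wells, in both duplicate plates, actives on both sides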
TRPC4 ctr inh 2: second selectivity test of TRPC6 modulators against mouse TRPC4 | HEK293 TRPC4/mu-opioid, membrane potential dye fluorescence; stimulated with maximal-effect DAMGO | hit rate 55% among 2,400 | inhibition, % at 10 µM | shares compounds with TRPC6 inh;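 active = drop in membrane potential signal beyond 5 SD of the control wells in both duplicate plates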;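 also: TRPC4 counter screen for TRPC6 hits run under conditions tuned for TRPC6 not TRPC4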
TRPC6 inh conf: mouse TRPC6 channel inhibitors, confirmation, HEK293 cells, membrane potential dye, duplicate; shares compounds with TRPC6 inh; inhibition, % at 10 µM; ACh-evoked depolarization; hit rate 43% among 3,300;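 active = fluorescence ratio falls more than 5 SD below the full-stimulation control mean, in both duplicate runs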;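 also: integrated fluorescence ratio of peak minus minimum over baseline after agonist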
TRPC6 act confirm: mouse TRPC6 channel activators, confirmation, HEK293 cells, membrane potential dye, duplicate | shares compounds with TRPC6 inh | HEK293-TRPC6 membrane potential dye fluorescence, FDSS | activation, % at 10 µM | hit rate 11% among 2,800 | AID 488961, 2010;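 active = ratio signal rise beyond 5 SD above unstimulated control wells' mean, seen in both duplicate runs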
Of the large screens only hits and unclear results are named; the others gave an inactive call (follow-up assays come after a bar, where shown). Rows were chosen to be rich in hits. Some 2.3% of all compounds tested hit in one or more screens of this group.

CN(C)C(=O)N1CCCC(C(=O)NCc2ccccc2Cl)C1 (configuration not stated)	TRPC6 inh -5.29 | HEK293 MPD ctr-2 inactive | HEK293 MPD ctr 2-2 inactive | TRPC4 ctr mod inactive | TRPC4 ctr inh 2 inactive | TRPC6 inh conf inactive | TRPC6 act confirm inactive
CC(=O)Nc1ccc(S(=O)(=O)N2CCN(c3cc(C)nc4ccccc34)CC2)cc1	TRPC6 inh -7.8 | HEK293 MPD ctr-2 -267% | HEK293 MPD ctr 2-2 inactive | TRPC4 ctr mod -45% | TRPC4 ctr inh 2 70% | TRPC6 inh conf 46% | TRPC6 act confirm inactive
CCOc1ccccc1CN1CCC(n2nccc2NC(=O)CCCc2ccccc2)CC1	none
CCN1C(=S)N[C@@H](c2ccccc2)C(C(=O)OC)=C1C	none
COc1cc(C2/C(=C(\O)c3ccc4c(c3)OCCO4)C(=O)C(=O)N2c2nnc(C)s2)cc(OC)c1OC (configuration not stated)	none
CN(C)c1cc[n+](CC(=O)N2c3ccccc3Sc3ccccc32)cc1	TRPC6 inh -5.03 | HEK293 MPD ctr-2 inactive | HEK293 MPD ctr 2-2 inactive | TRPC4 ctr mod -12.0% | TRPC4 ctr inh 2 inactive | TRPC6 inh conf 44.5% | TRPC6 act confirm inactive
Cc1ccc(C(CNS(=O)(=O)c2ccc(Br)cc2)N2CCN(C)CC2)cc1 (configuration not stated)	none (no result: FID counter)
CN(C)CCCN(C(=O)c1cc2ccccc2oc1=O)c1nc2c(F)cccc2s1	TRPC6 inh -6.5 | HEK293 MPD ctr-2 inactive | HEK293 MPD ctr 2-2 inactive | TRPC4 ctr mod -21.5% | TRPC4 ctr inh 2 88.0% | TRPC6 inh conf 70.0% | TRPC6 act confirm inactive
O=C(Nc1nc(=S)ss1)c1ccc(Cl)cc1Cl	TRPC6 inh -7.07 | HEK293 MPD ctr-2 inactive | HEK293 MPD ctr 2-2 inactive | TRPC4 ctr mod inactive | TRPC4 ctr inh 2 inactive | TRPC6 inh conf inactive | TRPC6 act confirm inactive
O=C(c1ccncc1)N1N=C(C2CCCCC2)CC1(O)C(F)(F)F (configuration not stated)	TRPC6 inh -5.8 | HEK293 MPD ctr-2 inactive | HEK293 MPD ctr 2-2 inactive | TRPC4 ctr mod inactive | TRPC4 ctr inh 2 inactive | TRPC6 inh conf inactive | TRPC6 act confirm inactive
NCCCCCc1nnc(SC/C=C/c2ccccc2)o1	TRPC6 inh -5.55 | HEK293 MPD ctr-2 101.5% | HEK293 MPD ctr 2-2 inactive | TRPC4 ctr mod 17.5% | TRPC4 ctr inh 2 inactive | TRPC6 inh conf inactive
CC1CCCCC1NC(=O)c1ccc(S(=O)(=O)N2CCCC2)cc1 (configuration not stated)	none
NCCCCCc1nnc(SCc2ccccc2Cl)o1	TRPC6 inh -6.44 | HEK293 MPD ctr-2 inactive | HEK293 MPD ctr 2-2 inactive | TRPC4 ctr mod 15.5% | TRPC4 ctr inh 2 inactive | TRPC6 inh conf inactive
Cc1ccc(S(=O)(=O)Nc2ccc(NC(=O)CN3CCCCC3)cc2)cc1	TRPC6 inh -6.8, TRPC6 activator 13 | HEK293 MPD ctr-2 inactive | HEK293 MPD ctr 2-2 inactive | TRPC4 ctr mod 8.5% | TRPC4 ctr inh 2 inactive | TRPC6 inh conf 83% | TRPC6 act confirm 118%
Cc1cc(-c2ccc(C)c(S(=O)(=O)NCCCN3CCN(c4ccccc4)CC3)c2)on1	none
O=C(C[n+]1ccccc1)N1c2ccccc2Sc2ccccc21	TRPC6 inh -7.86 | HEK293 MPD ctr-2 inactive | HEK293 MPD ctr 2-2 82.0% | TRPC4 ctr mod inactive | TRPC4 ctr inh 2 inactive | TRPC6 inh conf 82.0% | TRPC6 act confirm inactive
CN(Cc1ccc(F)cc1)C(=O)c1ccc(NC(=O)CC2SC(N3CCCC3)=NC2=O)cc1 (configuration not stated)	none (no result: FID counter)
COc1ccc(CNC(=O)C2CCC(CNS(=O)(=O)c3cccs3)CC2)cc1 (configuration not stated)	none
CC(C)C(O)(C#CCN1CCCC1)c1ccccc1 (configuration not stated)	TRPC6 inh -5.9 | HEK293 MPD ctr-2 inactive | HEK293 MPD ctr 2-2 64% | TRPC4 ctr mod 11% | TRPC4 ctr inh 2 inactive | TRPC6 inh conf 68%

From PubChem
